Measured values as given in ChEMBL document CHEMBL5674882, “Benzolactam-related compounds promote apoptosis of HIV-infected human cells via protein kinase C-induced HIV latency reversal” (J Biol Chem, 2019).
Activity calls are given as the source filed them. The calls are words filed in the database; no cut-off is given here.

Key:
[1] = target: T1, Protein kinase C (PKC) (Homo sapiens) (UniProt O94806+P41743+P17252+P05129+Q05655+P05771+Q05513+Q02156+P24723+Q15139+Q04759); experiment: Activation of PKC in human ACH-2 cells infected with latent HIV-1 assessed as reversal of HIV-1 latency by measuring increase in p24 antigen level at 1 to 10000 nM incubated for 48 hrs by chemiluminescent enzyme immunoassay; assay type: cell-based; settings: ACH-2 cell line, dose 1-10000 nM
Summary of the method: (§1)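 ACH-2 or U1 cells (5 × 10^5 cells/ml) incubated 48 h with graded drug concentrations. Supernatant p24 antigen measured by automated chemiluminescent immunoassay. EC50 calculated taking the maximum response with excess PMA as 100%. Means ± S.D. of three independent experiments.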

[2] = target: T1, Protein kinase C (PKC) (Homo sapiens); experiment: Activation of PKC in human U1 cells infected with latent HIV-1 assessed as reversal of HIV-1 latency by measuring increase in p24 antigen level at 1 to 10000 nM incubated for 48 hrs by chemiluminescent enzyme immunoassay; assay type: cell-based; settings: dose 1-10000 nM; summary of the method: as §1
Protein kinase C (PKC) [3] = experiment: Activation of PKC in human ACH-2 cells infected with latent HIV-1 assessed as reversal of HIV-1 latency by measuring increase in p24 antigen level incubated for 48 hrs by chemiluminescent enzyme immunoassay; assay type: cell-based; settings: ach-2 cell line
Protein kinase C (PKC) [4] = experiment: Activation of PKC in human U1 cells infected with latent HIV-1 assessed as reversal of HIV-1 latency by measuring increase in p24 antigen level incubated for 48 hrs by chemiluminescent enzyme immunoassay; assay type: cell-based
[5] = Toxicity in human A3.01 cells assessed as reduction in cell viability after 48 hrs by WST8 assay; assay type: cell-based
Summary of the method: (§2)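 Parental, uninfected lines (A3.01 for ACH-2, U937 for U1) at 5 × 10^5 cells/ml cultured with or without drug. Viable cells read at 48 h (day 2) and expressed as % of untreated control. CC50 taken as the concentration lowering viability by 50%.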

[6] = Toxicity in human U-937 cells assessed as reduction in cell viability after 48 hrs by WST8 assay; assay type: cell-based; summary of the method: as §2
[7] = Toxicity in human PBMC assessed as reduction in cell viability after 5 days by WST8 assay; assay type: cell-based; settings: time 5 day
Summary of the method: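 PBMC from a healthy donor exposed to drug, with viability determined at day 5. CC50 is the concentration reducing viability by 50%.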

ACH-2 cell line [8] = experiment: Induction of apoptosis in human ACH-2 cells at 1 uM after 48 hrs by PI/annexin-V staining based flow cytometry; assay type: functional
U1 [9] = experiment: Induction of apoptosis in human U1 cells at 1 uM after 48 hrs by PI/annexin-V staining based flow cytometry; assay type: functional
ACH-2 cell line [10] = experiment: Induction of apoptosis in human ACH-2 cells at 1 uM incubated for 48 hrs after pre-incubated for 2 hrs with 20 uM caspase inhibitor Q-VD-Oph by propidium iodide/annexin-V staining based flow cytometry; assay type: functional, cell-based
Summary of the method: (§3)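 ACH-2 or U1 cells pretreated 2 h with 20 µM pan-caspase inhibitor Q-VD-Oph, then exposed to 1 µM compound for 48 h. Annexin-V/PI staining by flow cytometry; apoptotic proportions compared with and without Q-VD-Oph. Mean ± S.D.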

U1 [11] = experiment: Induction of apoptosis in human U1 cells at 1 uM incubated for 48 hrs after pre-incubated for 2 hrs with 20 uM caspase inhibitor Q-VD-Oph by propidium iodide/annexin-V staining based flow cytometry; assay type: functional, cell-based; summary of the method: as §3
[12] = target: T1, Protein kinase C (PKC) (Homo sapiens); experiment: Activation of PKC in human J-Lat 6.3 cells infected with latent HIV-1 assessed as reversal of HIV-1 latency by measuring increase of GFP-positive cells at 10 uM in presence of pan-PKC inhibitor Go-6983 incubated for 24 hrs by flow cytometry; assay type: cell-based
Summary of the method: (§4)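 J-Lat 6.3 cells pretreated 3 h with a PKC inhibitor: Gö 6983 1 µM, Gö 6976 1 µM, GF 109203X 1 µM, PKCθ/δ inhibitor 10 µM, or Rottlerin 1 µM. Then exposed to 10 µM compound for 24 h; GFP-positive cells counted by flow cytometry. Mean ± S.D.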

[13] = target: T1, Protein kinase C (PKC) (Homo sapiens); experiment: Activation of PKC in human J-Lat 6.3 cells infected with latent HIV-1 assessed as reversal of HIV-1 latency by measuring increase of GFP-positive cells at 10 uM in presence of PKC alpha/beta inhibitor Go-6976 incubated for 24 hrs by flow cytometry; assay type: cell-based; summary of the method: as §4
[14] = target: T1, Protein kinase C (PKC) (Homo sapiens); experiment: Activation of PKC in human J-Lat 6.3 cells infected with latent HIV-1 assessed as reversal of HIV-1 latency by measuring increase of GFP-positive cells at 10 uM in presence of PKC alpha/beta/gamma inhibitor GF109203X incubated for 24 hrs by flow cytometry; assay type: cell-based; summary of the method: as §4
[15] = target: T1, Protein kinase C (PKC) (Homo sapiens); experiment: Activation of PKC in human J-Lat 6.3 cells infected with latent HIV-1 assessed as reversal of HIV-1 latency by measuring increase of GFP-positive cells at 10 uM in presence of PKC theta/delta/epsilon/eta inhibitor PKCtheta/delta inhibitor incubated for 24 hrs by flow cytometry; assay type: cell-based; summary of the method: as §4
[16] = target: T1, Protein kinase C (PKC) (Homo sapiens); experiment: Activation of PKC in human J-Lat 6.3 cells infected with latent HIV-1 assessed as reversal of HIV-1 latency by measuring increase of GFP-positive cells at 10 uM in presence of PKC delta inhibitor Rottlerin incubated for 24 hrs by flow cytometry; assay type: cell-based; summary of the method: as §4
ACH-2 cell line [17] = experiment: Induction of apoptosis in human ACH-2 cells at 1 uM incubated for 48 hrs by propidium iodide/annexin-V staining based flow cytometry (reference value: 3.16%); assay type: functional
U1 [18] = experiment: Induction of apoptosis in human U1 cells at 1 uM incubated for 48 hrs by propidium iodide/annexin-V staining based flow cytometry (reference value: 3.16%); assay type: functional
J-Lat 6.3 [19] = experiment: Induction of apoptosis in human J-Lat 6.3 cells at 1 uM incubated for 48 hrs by propidium iodide/annexin-V staining based flow cytometry (reference value: 3.16%); assay type: functional
ACH-2 cell line [20] = experiment: Induction of apoptosis in human ACH-2 cells assessed as caspase-3 activation at 1 uM incubated for 24 hrs by flow cytometry; assay type: functional
Summary of the method: (§5)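 Cells fixed in 1% paraformaldehyde, permeabilized, stained 30 min on ice with anti-active caspase-3 mAb, and analysed by flow cytometry. Three independent experiments.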

U1 [21] = experiment: Induction of apoptosis in human U1 cells assessed as caspase-3 activation at 1 uM incubated for 24 hrs by flow cytometry; assay type: functional; summary of the method: as §5
J-Lat 6.3 [22] = experiment: Induction of apoptosis in human J-Lat 6.3 cells assessed as caspase-3 activation at 1 uM incubated for 24 hrs by flow cytometry; assay type: functional; summary of the method: as §5
[23] = Induction of apoptosis in human CEM A3.01 cells assessed as caspase-3 activation at 1 uM incubated for 24 hrs by flow cytometry; assay type: functional; summary of the method: as §5
U-937 = experiment: Induction of apoptosis in human U-937 cells assessed as caspase-3 activation at 1 uM incubated for 24 hrs by flow cytometry; assay type: functional; summary of the method: as §5
Jurkat = experiment: Induction of apoptosis in human Jurkat cells assessed as caspase-3 activation at 1 uM incubated for 24 hrs by flow cytometry; assay type: functional; summary of the method: as §5
ACH-2 cell line [24] = experiment: Induction of apoptosis in human ACH-2 cells assessed as cleaved-PARP level at 1 uM incubated for 24 hrs by flow cytometry (reference value: 1.64%); assay type: functional
Summary of the method: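 Cells fixed, permeabilized, stained on ice with anti-cleaved PARP (Asp-214) mAb; % cleaved-PARP cells by flow cytometry. Means ± S.D. of three independent experiments.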

U1 [25] = experiment: Induction of apoptosis in human U1 cells assessed as caspase-3 activation at 1 uM incubated for 24 hrs by flow cytometry (reference value: 1.86%); assay type: functional; summary of the method: as §5
J-Lat 6.3 [26] = experiment: Induction of apoptosis in human J-Lat 6.3 cells assessed as caspase-3 activation at 1 uM incubated for 24 hrs by flow cytometry (reference value: 2.43%); assay type: functional; summary of the method: as §5
J-Lat 6.3 (Homo sapiens) = experiment: Induction of apoptosis in human J-Lat 6.3 cells at 1 uM incubated for 48 hrs after pre-incubated for 2 hrs with 20 uM caspase inhibitor Q-VD-Oph by propidium iodide/annexin-V staining based flow cytometry
[27] = target: T1, Protein kinase C (PKC) (Homo sapiens); experiment: Activation of PKC in CCL19-induced human CD4+ T-cells infected with latent HIV-1 assessed as reversal of HIV-1 latency by measuring increase in p24 antigen level at 2 uM incubated for 48 hrs in presence of 100 nM PMA by chemiluminescent enzyme immunoassay; assay type: cell-based; settings: CD4+ T cell, filed as activator
[28] = Toxicity in human CD4+ T-cells assessed as increase in ratio of CD25+ cells incubated for 24 hrs by flow cytometry; assay type: cell-based; settings: cd4+ t cell
Summary of the method: (§6)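 Primary CD4+ T-cells from healthy donors treated with drug for 24 h. Cells stained with anti-CD25 and anti-CD69 antibodies (plus CD3, CD4, HLA-DR) for 30 min on ice, then marker-positive proportions quantified by flow cytometry.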

[29] = Toxicity in human CD4+ T-cells assessed as increase in ratio of CD69+ cells incubated for 24 hrs by flow cytometry; assay type: cell-based; settings: cd4+ t cell; summary of the method: as §6

SMILES	Activity ([1]; filed as activator)	Activity ([2]; filed as activator)	EC50 (Protein kinase C (PKC) [3])	EC50 (Protein kinase C (PKC) [4])	CC50 at 48 h [5]	CC50 at 48 h [6]	CC50 at 120 h [7]	Activity (ACH-2 cell line [8])	Activity (U1 [9])	Activity (ACH-2 cell line [10])	Activity (U1 [11])	Activity (ACH-2 cell line [17])	Activity (U1 [18])	Activity (J-Lat 6.3 [19])	Activity (ACH-2 cell line [20])	Activity (U1 [21])	Activity (J-Lat 6.3 [22])	Activity [23]	Activity (U-937)	Activity (Jurkat)	other results
CCCCCCCCCCc1ccc2c(c1)N(C)[C@H](C(C)C)C(=O)N[C@H](CO)C2	Active	Active	0.43 µM	2.33 µM	17.8 µM	39.2 µM	18.9 µM	20.4%	6.1%	inactive	inactive	18.2%	5.9%	7.95%	11.5%	8.42%	2.25%	1.26%	0.127%	0.587%	Activity [12]: inactive; Activity [13]: inactive; Activity [14]: inactive; Activity [15]: inactive; Activity [16]: inactive; Activity (ACH-2 cell line [24]): 10%; Activity (U1 [25]): 4.66%; Activity (J-Lat 6.3 [26]): 4.35%; Activity (J-Lat 6.3 (Homo sapiens)): inactive
CC(C)[C@H]1C(=O)N[C@H](CO)Cc2c[nH]c3cccc(c23)N1C [INDOLACTUM]	Active	Active	0.047 µM	0.36 µM	> 100 µM	> 100 µM	> 100 µM	47.1%	18%	inactive	inactive	45.1%	17.7%	15.7%	24.2%	30.5%	14.1%	2.69%	0.584%	1.72%	Activity [12]: inactive; Activity [13]: inactive; Activity [14]: inactive; Activity [15]: inactive; Activity [16]: inactive; Activity (ACH-2 cell line [24]): 24.2%; Activity (U1 [25]): 7.82%; Activity (J-Lat 6.3 [26]): 22.2%; Activity (J-Lat 6.3 (Homo sapiens)): inactive
CCCCCCCCCCc1ccc2c(c1)N(C)[C@@H](C(C)C)C(=O)N[C@H](CO)CC2																					Activity [1]: inactive; Activity [2]: inactive
C[C@H](CCC(=O)O)C[C@H](C)C[C@H](C)C(=O)/C=C(\O)[C@H](C)C[C@H](C)C/C=C/[C@@H](C)[C@@H](O)[C@@H](C)[C@@H](O)C[C@@H]1CC[C@@](C)([C@H]2CC[C@@](C)([C@@H](C)O)O2)O1																					Activity [27]: Active
CCCCCCCCCCc1ccc2c(c1)N(C)[C@H](C(C)C)C(=O)N[C@H](CO)CC2	Active	Active	1.54 µM	4 µM	> 100 µM	> 100 µM	> 100 µM														
CC(C)[C@@H]1C(=O)N[C@H](CO)Cc2cc3c(cc2N1C)C(C)(C)CCC3(C)C																					Activity [1]: inactive; Activity [2]: inactive
CC(C)[C@H]1C(=O)N[C@H](CO)Cc2cc3c(cc2N1C)C(C)(C)CCC3(C)C	Active	Active	2.91 µM	9.89 µM	19.5 µM	22.9 µM	65.8 µM														
CC(=O)O[C@@]12C[C@@H](C)[C@@]3(O)[C@@H](C=C(CO)C[C@]4(O)C(=O)C(C)=C[C@@H]34)[C@@H]1C2(C)C [PROSTRATIN]					> 100 µM	> 100 µM	> 100 µM	37.7%	14.1%	inactive	inactive	34.7%	12.7%	13.7%	14%	29.9%	8.66%	1.06%	0.307%	1.47%	Activity [28]: Non-Toxic; Activity [29]: Non-Toxic; Activity (ACH-2 cell line [24]): 15.2%; Activity (U1 [25]): 7.83%; Activity (J-Lat 6.3 [26]): 15.6%; Activity (J-Lat 6.3 (Homo sapiens)): inactive
